Screening results deposited in PubChem BioAssay by several laboratories.
Sampled rows, rich in hits. Any-hit rate of the full collection: about 6%.
EphB4 ephrin blk – EphB4-ephrin-B2 interaction antagonism; AID 720; 97,000 compounds, 0.15% hits; inhibition, % at 7 µM; P54760; EphB4 LBD / TNYL-RAW-Alexa532 peptide, fluorescence polarization;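 active means inhibition above the screen-wide mean inhibition plus 3 SD, cut at about 15% in these data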
Ecoli tolC – blocks growth of E. coli BW25113 tolC mutant. OD615. growth inhibition, % at 10 µM (by protocol). 65,000 compounds, 2.2% hits. AID 573;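 active means growth inhibition at or above a cutoff equal to the mean over every tested compound plus 3 SD, cut at about 60% in these data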;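 further: growth measured after 20 h incubation at 37 °C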
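test system = E. coli BW25113 ΔtolC::kan bacteria | medium = LB with kanamycin 50 µg/mL | signal = OD at 615 nm | schedule = 37 °C, 20 h exposure | evaluation = % inhibition of E. coli growth | compound dosing = one dose of 10 µM final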
PostGolgi ctrl – yeast control strain growth, post-Golgi counter-screen. inhibition, % at 10 µM. 98,000 compounds, 5% hits. AID 738. efflux-deficient yeast background strain, growth absorbance A615, 16 h
Ecoli WT expand – E. coli BW25113 growth inhibition, expanded screen; OD600 absorbance; growth inhibition, % at 100 µM; 98,000 compounds, 0.15% hits; AID 710;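 active means growth inhibition above about 50% at one test dose, limit read from the data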;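 further: growth measured after 20 h incubation at 37 °C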
PostGolgi yeast – growth inhibition of a yeast mutant, post-Golgi transport screen; post-Golgi transport phenotypic cell assay; inhibition, % at 10 µM; 98,000 compounds, 0.9% hits; AID 739;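 further: yeast cells grown in 1536-well plates; yeast grown about 18 h at 30C before absorbance read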
Numbers stand for hits; n = inactive; x = not tested or not shown. Unless noted, no stated cut-off is given here; in the data, active means inhibition above about 30%; inactive means the rest.

SMILES	EphB4 ephrin blk	Ecoli tolC	PostGolgi ctrl	Ecoli WT expand	PostGolgi yeast
COc1ccc(NC(=S)NCc2ccco2)c(OC)c1	n	x	n	n	n
CC(=O)N(Cc1ccc(F)cc1)C1=C(NCCc2ccccc2)C(=O)c2ccccc2C1=O	n	x	31	n	n
N#Cc1c(NC(=O)CSc2n[nH]c(Cc3ccccc3)n2)oc(-c2ccccc2)c1-c1ccccc1	n	64	n	n	n
Cc1ccccc1OCCCC(=O)NCc1ccco1	n	x	n	n	n
COc1ccc(OC)c(-c2cc(C(=O)N3CCCc4ccccc43)no2)c1	n	65	37	n	n
CCOC(=O)c1c(COc2ccccc2)oc2ccc(O)cc12	n	n	n	n	n
Cc1ccc(Cl)c(OCCCCN(C)Cc2ccccc2)c1	n	x	34	n	93
Cc1cc(Br)ccc1NC(=O)CCN1C(=O)c2ccncc2C1=O	n	n	33	n	n
COc1ccc(OCCCC(=O)Nc2cc([N+](=O)[O-])ccc2C)cc1	n	x	n	n	n
O=C1c2ccccc2C(O)(Cc2ccccc2)N1C1CCCCC1 (centres undefined)	n	100.0	n	n	n
O=S1(=O)C=C(Oc2ccc3ccccc3c2)c2ccccc21	n	x	34	n	n
CCSc1nnc(NC(=O)C(C)(C(F)(F)F)C(F)(F)F)s1	n	n	n	n	n
Cc1ccc(/C(O)=C2\C(=O)C(=O)N(CCCN(C)C)C2c2ccccn2)cc1 (centres undefined)	n	n	x	x	x
O=C(COc1cccc(C(F)(F)F)c1)Nc1ccc(S(=O)(=O)N2CCCC2)cc1	n	63.7	n	n	n
Nc1cc(N)c(OCC(F)(F)F)cc1OCC(F)(F)F	n	n	n	n	30
Cc1ccc2cc(C=C(C#N)C#N)c(N3CCCCC3)nc2c1	n	x	35.5	n	n
COc1cc(CNCCc2c[nH]c3ccccc23)ccc1OCc1ccc(F)cc1	n	x	41	n	n
O=C(c1ccccc1)N1CCN(S(=O)(=O)N2CCCCC2)CC1	n	n	44.1	n	n
Oc1c(C(Nc2nc3ccccc3s2)c2ccco2)ccc2cccnc12 (centres undefined)	n	n	n	n	n
Brc1ccc(-c2cn3nc4c(nc3n2)CCCC4)cc1	n	x	n	n	n
Cc1ccc2[nH]c(=O)c(C(c3nnnn3CC3CCCO3)N3CCOCC3)cc2c1 (centres undefined)	n	n	n	n	n
Cc1ccc(-c2csc3ncnc(SCC(=O)Nc4nnc(C)s4)c23)cc1	n	x	33	n	n
CCCCCCOC(=O)C[N+](C)(C)CCOC1CC2CCC1(C)C2(C)C (centres undefined)	n	x	37	n	n
CN(C)C(=O)c1cc(Cl)ccc1Sc1cc(Cl)ccc1Cl	n	x	56.0	n	n
CNS(=O)(=O)c1cnccc1N1CCN(c2cccc(C(F)(F)F)c2)CC1	n	x	n	n	n
SMILES	EphB4 ephrin blk	Ecoli tolC	PostGolgi ctrl	Ecoli WT expand	PostGolgi yeast
OC1CCCN(c2c3c(nc4cc(-c5cccc(Cl)c5)nn24)CCC3)C1 (centres undefined)	n	n	96	n	n
Cc1cc(C)n(CCn2nc(C)cc2C)n1	n	n	37	n	n
CC(C)OC(=O)c1ccc(NC(=O)c2ccco2)cc1	n	x	n	n	n
O=C(Nc1cccc(Cl)c1)N1CCN(C/C=C/c2ccccc2)CC1	x	n	n	n	40
O=C(NCCCNCc1ccccc1)c1ccccn1	x	n	36.1	n	n
Cc1cc(C)c2[nH]c(=O)c(C(c3nnnn3CC3CCCO3)N3CCCC(C)C3)cc2c1 (centres undefined)	n	62	n	n	n
CCCCCC/C(=N/O)c1ccccn1	n	100.0	40.4	n	n
COc1cccc(NC(=O)c2ccccc2-c2nc(-c3ccccc3)no2)c1	n	n	42	n	n
Cc1occc1-c1nnc(SCC(=O)N(C)CCC#N)n1N	n	x	n	n	n
COc1ccc(C2=NN(CN3C(=O)C(=O)c4ccccc43)C(c3ccc(Br)cc3)C2)cc1 (centres undefined)	n	x	31.9	n	n
CO/N=C(/CS(=O)(=O)c1ccc(C)cc1)c1ccc(OC)cc1	n	x	n	n	n
CCCCNC(=O)c1sc(=S)n2c1[nH]c(=O)c1ccccc12	n	100	44	n	n
Brc1ccccc1-c1nnc(COc2ncnc3c2cnn3-c2ccccc2)o1	n	n	74	n	n
O=C1c2ccccc2C(=O)N1Cc1ccco1	n	n	n	n	n
